Screens (PubChem)
APJ agonist = activates the human apelin receptor APJ. P35414. CHO-K1 APJ PathHunter beta-arrestin, luminescence; 0% DMSO wells, 100% apelin. activation, % at 20 µM. 330,000 tested, 0.11% active;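 active = activation more than six SD over the plate average, tested at 20 µM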;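 note: 0% = DMSO alone and 100% = apelin-13 at 10 nM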
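assay system = CHO-K1 APJ beta-arrestin complementation cell line | input = cell density 1000 per well | dosing = compound 20 µM once, DMSO 1% | timing = compound 90 min 25 °C, reagent 1 h | measured by = luminescence from split beta-galactosidase complementation, Galacton Star/Emerald II substrate | read-out basis = APJ agonist activity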
APJ antag = blocks the human apelin receptor APJ | P35414 | CHO-K1 APJ beta-arrestin complementation, luminescence | inhibition, % at 20 µM | 330,000 tested, 0.32% active;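 active = inhibition above about 40% at 20 µM, limit read from the data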;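 note: cells challenged with 10 nM apelin-13 agonist together with compound; plate controls were apelin-13 plus DMSO wells for no effect and DMSO wells lacking apelin-13 for full effect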
CCR6 antag = antagonists of human CCR6 receptor | P51684 | inhibition, % at 20 µM | AID 493098 | 340,000 tested, 0.49% active | CHO-K1 CCR6 PathHunter beta-arrestin, luminescence, CCL20-stimulated;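 active = compounds whose inhibition of the agonist-driven luminescence signal at 20 µM reaches about 50%, limit read from the data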;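 note: cells stimulated with CCL20 at 14 nM final; plate controls were DMSO with CCL20 for no effect and DMSO without agonist for full effect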
CXCR6 inh = CXCR6 (human) receptor inhibition; O00574; CHO-K1 PathHunter CXCR6 beta-arrestin, luminescence; inhibition, % at 20 µM; 360,000 tested, 0.36% active; AID 602244; in the data active = inhibition above about 34%, passing the limit was not always enough;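 note: antagonist mode with CXCL16 agonist at 10 nM final; 0% = 10 nM CXCL16 with DMSO and 100% = unstimulated wells without agonist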
Target sequence (O00574 whole entry, looked up): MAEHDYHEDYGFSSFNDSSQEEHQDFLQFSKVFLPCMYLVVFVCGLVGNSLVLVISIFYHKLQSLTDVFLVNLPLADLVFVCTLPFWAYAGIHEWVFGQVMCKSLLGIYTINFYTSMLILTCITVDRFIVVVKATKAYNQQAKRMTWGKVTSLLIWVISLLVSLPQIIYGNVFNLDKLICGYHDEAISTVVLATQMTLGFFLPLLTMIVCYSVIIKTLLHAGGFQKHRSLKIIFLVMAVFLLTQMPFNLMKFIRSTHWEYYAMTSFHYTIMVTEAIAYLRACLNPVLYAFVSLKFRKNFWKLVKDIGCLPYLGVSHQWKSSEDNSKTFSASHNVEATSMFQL
EBI2 antag = EBI2 (human) antagonism | AID 651636 | inhibition, % at 5 µM | EBI2 beta-arrestin recruitment, luminescence, 7a,25-OHC stimulated | 360,000 tested, 0.81% active; in the data active = inhibition above about 38%;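 note: enzyme fragment complementation signal reports receptor beta-arrestin coupling in cells; 0% = agonist plus DMSO wells and 100% = wells without agonist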
Target sequence (P32249 whole entry, looked up, the tested form may be a part): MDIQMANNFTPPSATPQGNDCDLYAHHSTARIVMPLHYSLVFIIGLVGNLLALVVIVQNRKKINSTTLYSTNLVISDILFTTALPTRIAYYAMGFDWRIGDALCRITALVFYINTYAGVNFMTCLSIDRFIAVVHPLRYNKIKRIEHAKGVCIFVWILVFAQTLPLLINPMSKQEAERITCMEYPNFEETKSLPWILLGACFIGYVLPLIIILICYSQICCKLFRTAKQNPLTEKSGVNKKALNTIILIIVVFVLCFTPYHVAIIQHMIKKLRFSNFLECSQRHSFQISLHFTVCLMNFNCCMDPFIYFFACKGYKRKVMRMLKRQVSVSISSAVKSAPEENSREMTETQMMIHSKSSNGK
CXCR6 antag conf = CXCR6 antagonism confirmation, single concentration. CHO-K1 CXCR6 PathHunter beta-arrestin, luminescence. inhibition, % at 20 µM. shares compounds with CXCR6 inh. AID 602409. 700 tested, 65% active;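 active = mean inhibition over four retests above 40%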;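 note: receptor stimulated with 10 nM CXCL16 agonist; beta-galactosidase fragment complementation upon beta-arrestin recruitment to receptor; plate controls were CXCL16 plus DMSO for no effect and DMSO without CXCL16 for full effect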
The depositor's hits bear a star; / = not tested or not shown. Rows were chosen to be rich in hits. Some 1.5% of all compounds tested hit in one or more screens of this group.

SMILES	APJ agonist	APJ antag	CCR6 antag	CXCR6 inh	EBI2 antag	CXCR6 antag conf
O=C(Nc1ccc2ccccc2n1)c1ccccc1Cl	-2.0	-1.1	1.6	-10.9	2.0	/
CCOC(=O)C1=CCN(S(=O)(=O)c2ccccc2)C1c1ccc(Cl)cc1 (stereo unspecified)	/	/	/	4.9	2.4	/
FC(F)Sc1ccc(NC(=S)NC2CCCCC2)cc1	1.8	-4.8	-11.2	56.6*	6.6	4.0
CCOC(=O)Cn1nc(-c2ccc(Cl)cc2)cc1N	-3.2	13.0	0.7	-13.7	-2.9	/
Cc1cc(C)cc(N2C(=O)CC(Sc3nnnn3-c3ccccc3)C2=O)c1 (stereo unspecified)	-1.2	-17.6	/	86.8*	0.9	74.9*
Oc1c(Br)cc(Br)cc1C=NCc1ccccc1	-4.1	6.0	20.6	40.6*	2.7	51.1*
CCN(CC)C(=O)OCCc1cc2ccccc2c(=O)o1	-3.5	8.0	13.9	-5.2	-3.1	/
Clc1ccc(-c2nc3c4ccccc4ccn3c2Cc2ccccc2)cc1	/	/	/	44.0*	10.9	9.8
Cc1nnc(Sc2cc(NCCO)c([N+](=O)[O-])c3nonc23)s1	/	/	68.4*	71.2*	8.7	75.5*
Cc1ccc(/C=C/c2ccc3cccc(O)c3n2)s1	0.9	-22.5	52.1*	36.2*	0.0	38.2
O=C(NS(=O)(=O)c1ccc2ccc(S(=O)(=O)NCCSc3ccccc3)cc2c1)c1cccc2ccccc12	/	/	/	-4.4	13.4	/
CC(C)(C)c1ccc(OCC(=O)Nc2ccncc2)cc1	-1.5	-2.4	-2.7	41.2*	-1.0	15.7
Cc1[nH]c2ccccc2c1-c1csc(NC(=O)CN2CCOCC2)n1	-0.5	-4.3	1.3	-4.1	-4.5	/
O=C(O)CC(c1cccc([N+](=O)[O-])c1)N1Cc2ccccc2C1=O (stereo unspecified)	-0.4	-8.6	5.0	-7.5	-4.7	/
N#C/C(=C/c1ccc(-c2ccc([N+](=O)[O-])cc2)o1)C(=O)Nc1nc(-c2cccs2)cs1	/	/	67.7*	48.5*	9.1	44.2*
COc1ccc(C(=O)NN/C(C)=C/C(=O)c2ccccc2)cc1	-2.9	18.9	22.9	7.1	-5.5	/
CN(C)CCCN(C(=O)CCS(=O)(=O)c1ccccc1)c1nc2cc3c(cc2s1)OCO3	-1.4	30.5	50.2*	39.9*	41.7*	57.2*
OC[C@@H]1CN(Cc2cccnc2)C[C@H](n2cnc3c(NC4CCCC4)ncnc32)O1	/	/	/	-4.6	-5.8	/
CN(C)CC1CC/C(=C\c2ccc(O)cc2)C1=O (stereo unspecified)	/	/	85.7*	74.8*	31.3	76.6*
O=[N+]([O-])c1ccc(Oc2ccc(C(F)(F)F)cn2)cc1	-3.0	0.8	13.0	-11.2	8.3	/
COc1ccc(Nc2nc(N3CCCC3)c3ccccc3n2)cc1	9.7	1.3	-7.3	2.8	-16.1	/
COc1cc(C(=O)NNC(=O)COc2ccccc2Cl)ccc1OCC(=O)N1CCOCC1	-4.6	4.7	0.2	7.7	-0.4	/
O=C(c1ccco1)N1CCN(Cc2cn[nH]c2-c2ccc(F)cc2F)CC1	3.1	11.7	5.5	56.7*	-3.5	11.5
O=C(COc1ccc(F)cc1Cl)Nc1nc(-c2ccccn2)cs1	-3.0	7.9	/	46.3*	-3.9	37.8
CCCC(=O)OCCNc1cc(Sc2nccn2C)c2nonc2c1[N+](=O)[O-]	/	/	98.6*	99.9*	49.3*	105.2*
SMILES	APJ agonist	APJ antag	CCR6 antag	CXCR6 inh	EBI2 antag	CXCR6 antag conf
Cc1nnc(Sc2cc(NCCCO)c([N+](=O)[O-])c3nonc23)s1	/	/	92.2*	66.8*	-7.8	99.8*
O=C1C(=C(c2ccccc2)N2CCOCC2)Cc2ccccc21	/	/	/	69.8*	23.9	78.0*
CC[C@]12C(=O)N(C)C[C@H]([C@@H]3C(=O)N(C)C(=O)[C@@H]31)N2C(=O)c1ccc(Br)cc1	/	/	-0.8	-6.2	2.0	/
C/C(=N\NC(=O)COc1ccc(C(C)(C)C)cc1)c1ccc(-n2ccnc2)cc1	-0.7	-31.0	-2.1	73.0*	11.7	6.2
Cc1ccccc1/C=N/NC(=O)c1ccc(-n2cnnn2)cc1	-0.3	17.2	-6.5	2.9	5.8	/
CCC1=NN(C(=O)c2cccc([N+](=O)[O-])c2)C(O)(c2ccc(C)cc2)C1 (stereo unspecified)	-4.6	36.7	66.4*	48.4*	2.3	13.0
COc1ccc(/C=C/c2ccc3cccc(O)c3n2)c(OC)c1OC	-6.8	31.2	61.3*	38.0*	14.9	44.0*
Cn1cc(-c2ccc3c(c2)OCO3)c2ccccc21	/	/	/	0.0	2.2	/
CCn1c(CC(=O)Nc2ccccc2F)nnc1SCC(=O)NC1=NCCS1	/	/	/	-11.2	-7.5	/
COc1cc(/C=C(\C#N)c2nc3ccccc3o2)ccc1O	-7.6	32.1	55.3*	49.1*	7.2	43.0*
CCCCNC(=O)c1ccc2nc(CC)c(N(CC)CCN(C)C)n2c1	/	/	/	-1.4	-4.9	/
Cc1ccc2c(C)ccc(O)c2n1	-5.5	35.3	83.4*	64.9*	-11.0	76.2*
C=C1C(=O)C23CCC4C(C)(C(=O)OC)CCCC4(C)C2CCC1(O)C3 (stereo unspecified)	/	/	86.0*	79.0*	77.5*	89.1*
O=C(/C=C/c1ccc(N2CCC(c3ccccc3)=N2)cc1)c1ccccc1	-2.2	5.4	11.0	/	/	/
O=C(/C=C/c1ccc(Cl)c(Cl)c1)N1CCc2ccccc21	-4.4	3.9	12.8	3.9	20.6	/
COc1cc(C(=O)N2CCN(S(=O)(=O)c3ccc(C)cc3)CC2)ccc1OCC(=O)N1CCOCC1	/	/	3.1	-3.5	-10.7	/
CCOC(=O)c1[nH]c(C)c(C(=O)OCCN2C(=O)c3ccccc3C2=O)c1C	0.7	1.6	3.9	2.6	5.4	/
Oc1ccc(Cl)c2cccnc12	/	/	65.7*	42.7*	16.9	60.2*
C[C@@H](NC(=O)c1nc[nH]c1C(=O)N[C@H](C)c1ccccc1)c1ccccc1	-2.9	5.5	12.6	9.8	8.8	/
S=c1nc(-c2ccccc2)[nH]c2ccc(Br)cc12	-2.4	25.5	29.7	42.2*	2.3	9.4
Cc1ccc(-c2cc(C(=O)N3CCCc4ccccc43)c3ccccc3n2)cc1	-6.5	-4.3	14.4	2.1	10.3	/
COc1ccc(CNC(=O)CN(C(=O)c2csnn2)c2ccc(F)cc2)cc1	1.6	4.7	12.9	3.4	12.6	/
